Results from ChEMBL document CHEMBL2440064, “Synthesis and biological evaluation of 2-amino-5-aryl-3-benzylthiopyridine scaffold based potent c-Met inhibitors” (Bioorg Med Chem, 2013).
The source made the active and inactive calls. The calls are words filed in the database; no cut-off is given here.

How the values were obtained:
[1] = molecular target: T1, Hepatocyte growth factor receptor (Homo sapiens, UniProt P08581); assay: Inhibition of c-Met phosphorylation in gefitinib-resistant human HCC827 cells at 0.5 uM after 2 hrs by Western blotting analysis; assay type: cell-based
T1 sequence (P08581 whole entry): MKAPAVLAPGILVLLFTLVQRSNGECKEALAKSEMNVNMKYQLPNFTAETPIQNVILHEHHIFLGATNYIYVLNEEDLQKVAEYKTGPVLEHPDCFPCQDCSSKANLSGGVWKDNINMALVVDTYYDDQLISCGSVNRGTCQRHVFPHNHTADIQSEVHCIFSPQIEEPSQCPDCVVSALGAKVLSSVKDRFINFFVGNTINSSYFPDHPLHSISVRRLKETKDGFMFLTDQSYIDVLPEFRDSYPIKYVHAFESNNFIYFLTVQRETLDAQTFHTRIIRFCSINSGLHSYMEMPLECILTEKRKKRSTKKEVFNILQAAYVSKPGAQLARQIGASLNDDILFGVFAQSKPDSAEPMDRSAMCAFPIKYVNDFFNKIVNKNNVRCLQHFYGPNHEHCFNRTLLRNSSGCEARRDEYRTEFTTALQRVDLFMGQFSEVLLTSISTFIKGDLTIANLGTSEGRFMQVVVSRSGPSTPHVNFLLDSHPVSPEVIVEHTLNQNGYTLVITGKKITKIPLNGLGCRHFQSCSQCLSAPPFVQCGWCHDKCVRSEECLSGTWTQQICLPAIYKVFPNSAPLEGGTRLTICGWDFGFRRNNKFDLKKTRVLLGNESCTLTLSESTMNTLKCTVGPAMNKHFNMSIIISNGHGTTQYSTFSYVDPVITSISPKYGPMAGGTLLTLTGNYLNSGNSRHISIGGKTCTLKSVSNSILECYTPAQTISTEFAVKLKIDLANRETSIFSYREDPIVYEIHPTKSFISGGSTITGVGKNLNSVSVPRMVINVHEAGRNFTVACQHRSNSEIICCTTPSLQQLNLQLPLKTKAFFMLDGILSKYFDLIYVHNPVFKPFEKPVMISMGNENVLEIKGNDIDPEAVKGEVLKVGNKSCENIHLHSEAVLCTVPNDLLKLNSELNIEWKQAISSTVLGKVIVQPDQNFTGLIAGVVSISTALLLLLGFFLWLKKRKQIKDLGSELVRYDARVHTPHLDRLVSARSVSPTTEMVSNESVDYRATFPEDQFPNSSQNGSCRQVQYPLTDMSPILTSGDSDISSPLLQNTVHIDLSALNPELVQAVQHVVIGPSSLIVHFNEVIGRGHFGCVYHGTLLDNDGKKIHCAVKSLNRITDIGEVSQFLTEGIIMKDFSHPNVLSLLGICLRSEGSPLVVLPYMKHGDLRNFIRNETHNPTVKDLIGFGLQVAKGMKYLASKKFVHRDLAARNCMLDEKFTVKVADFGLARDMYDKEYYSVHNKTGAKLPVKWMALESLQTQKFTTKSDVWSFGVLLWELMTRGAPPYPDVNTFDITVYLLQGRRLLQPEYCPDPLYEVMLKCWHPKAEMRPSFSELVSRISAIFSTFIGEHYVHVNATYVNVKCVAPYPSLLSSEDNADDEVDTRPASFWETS
How it was run: (§1)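 Cells grown to exponential phase, treated with compound 2 h at 37°C, lysed in 1× SDS sample buffer, resolved on 10% SDS-PAGE and transferred to nitrocellulose for immunoblotting.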

[2] = molecular target: T1, Hepatocyte growth factor receptor; assay: Inhibition of c-Met in human HCC827/GR5 cells assessed as potentiation of gefitinib-induced cell growth inhibition at 0.5 uM after 72 hrs; assay type: cell-based
[3] = molecular target: Hepatocyte growth factor receptor (Canis lupus familiaris) (UniProt Q75ZY9); assay: Inhibition of c-Met in MDCK cells assessed as HGF-induced cell scattering after 24 hrs by microscopic analysis; assay type: cell-based
Hepatocyte growth factor receptor (Canis lupus familiaris), sequence (Q75ZY9 whole entry): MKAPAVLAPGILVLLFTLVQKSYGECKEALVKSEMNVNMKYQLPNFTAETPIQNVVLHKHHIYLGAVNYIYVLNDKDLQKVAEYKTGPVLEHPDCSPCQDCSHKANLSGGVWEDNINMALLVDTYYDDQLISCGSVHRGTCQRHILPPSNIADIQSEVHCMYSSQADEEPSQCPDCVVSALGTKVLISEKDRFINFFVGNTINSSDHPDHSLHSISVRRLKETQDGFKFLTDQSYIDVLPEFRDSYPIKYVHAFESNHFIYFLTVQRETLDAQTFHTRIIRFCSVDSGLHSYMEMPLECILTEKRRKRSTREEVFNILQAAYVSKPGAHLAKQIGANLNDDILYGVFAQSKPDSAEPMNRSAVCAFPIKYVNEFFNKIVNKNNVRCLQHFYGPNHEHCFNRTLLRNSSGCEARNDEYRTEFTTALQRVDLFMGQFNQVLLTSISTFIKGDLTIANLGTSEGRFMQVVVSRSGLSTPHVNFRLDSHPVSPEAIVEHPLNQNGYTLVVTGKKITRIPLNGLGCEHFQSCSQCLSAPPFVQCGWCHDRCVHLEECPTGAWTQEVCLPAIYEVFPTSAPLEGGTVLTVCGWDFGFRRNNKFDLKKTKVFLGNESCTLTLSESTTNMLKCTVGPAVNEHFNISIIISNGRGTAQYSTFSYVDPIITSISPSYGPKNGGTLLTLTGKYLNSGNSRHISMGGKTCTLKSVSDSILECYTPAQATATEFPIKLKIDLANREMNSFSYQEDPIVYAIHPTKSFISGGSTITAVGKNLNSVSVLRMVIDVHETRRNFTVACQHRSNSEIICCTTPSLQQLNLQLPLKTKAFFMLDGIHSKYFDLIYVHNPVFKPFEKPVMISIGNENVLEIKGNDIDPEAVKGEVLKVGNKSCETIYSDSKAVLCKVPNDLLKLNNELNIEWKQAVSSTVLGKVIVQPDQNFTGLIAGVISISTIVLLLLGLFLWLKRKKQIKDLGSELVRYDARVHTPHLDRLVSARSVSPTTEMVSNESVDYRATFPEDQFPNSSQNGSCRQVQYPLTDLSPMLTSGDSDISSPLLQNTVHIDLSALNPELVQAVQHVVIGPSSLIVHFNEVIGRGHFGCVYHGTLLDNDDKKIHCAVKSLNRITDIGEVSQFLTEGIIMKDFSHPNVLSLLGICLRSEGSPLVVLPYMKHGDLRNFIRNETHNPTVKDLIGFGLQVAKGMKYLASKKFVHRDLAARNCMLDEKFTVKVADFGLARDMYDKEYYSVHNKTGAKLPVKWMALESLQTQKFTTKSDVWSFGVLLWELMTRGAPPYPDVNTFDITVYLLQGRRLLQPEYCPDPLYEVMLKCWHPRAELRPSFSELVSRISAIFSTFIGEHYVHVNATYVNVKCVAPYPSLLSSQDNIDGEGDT
How it was run: (§2)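 MDCK cells plated at 1,500/well in 96-well plates and allowed to form clusters over 24 h. Then 24 h with compound plus 50 ng/mL recombinant human HGF in FBS-free medium. Fixed in 4% paraformaldehyde 15 min at room temperature, stained with 0.2% crystal violet and imaged by microscopy.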

[4] = Half life in rat at 2 mg/kg, iv and 10 mg/kg, po; assay type: ADME, organism-based; conditions: in vivo
How it was run: (§3)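 Rat pharmacokinetics after a single intravenous dose (2 mg/kg) and a single oral dose (10 mg/kg).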

[5] = molecular target: Hepatocyte growth factor receptor (Canis lupus familiaris) (UniProt Q75ZY9); assay: Inhibition of c-Met in MDCK cells assessed as HGF-induced cell scattering at 3 uM after 24 hrs by microscopic analysis; assay type: cell-based; how it was run: as §2
MKN-45 = assay: Antiproliferative activity against human MKN45 cells after 72 hrs; conditions: MKN-45, 72 h
[6] = Clearance in rat at 2 mg/kg, iv and 10 mg/kg, po; assay type: ADME, organism-based; conditions: in vivo; how it was run: as §3
SK-MEL-28 = assay: Antiproliferative activity against human SK-MEL-28 cells after 72 hrs; conditions: SK-MEL-28, 72 h
[7] = molecular target: Vascular endothelial growth factor receptor 2 (Homo sapiens, UniProt P35968); assay: Inhibition of KDR (unknown origin) using poly (Glu, Tyr) 4:1 as substrate after 60 mins by ELISA
How it was run: (§4)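 ELISA on wells precoated with 20 µg/mL poly(Glu,Tyr)4:1. Purified kinase with 10 µmol/L ATP in 50 mM HEPES pH 7.4, 50 mM MgCl₂, 0.5 mM MnCl₂, 0.2 mM Na₃VO₄, 1 mM DTT; 1% DMSO vehicle. 60 min at 37°C. Phosphotyrosine detected with PY99 antibody, then HRP anti-mouse IgG and o-phenylenediamine/H₂O₂, A490. Inhibition = [1−(A490/A490 control)]×100%; IC50 from curves.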

[8] = molecular target: T1, Hepatocyte growth factor receptor; assay: Inhibition of c-Met in human MKN45 cells assessed as inhibition of p44/42 phosphorylation at 0.16 to 20 uM after 2 hrs by Western blotting analysis; assay type: cell-based; conditions: MKN-45; how it was run: as §1
[9] = molecular target: Fibroblast growth factor receptor 1 (Homo sapiens, UniProt P11362); assay: Inhibition of FGFR1 (unknown origin) using poly (Glu, Tyr) 4:1 as substrate after 60 mins by ELISA; how it was run: as §4
[10] = molecular target: Tyrosine-protein kinase receptor TYRO3 (Homo sapiens, UniProt Q06418); assay: Inhibition of TYRO3 (unknown origin) using poly (Glu, Tyr) 4:1 as substrate after 60 mins by ELISA; how it was run: as §4
[11] = molecular target: Platelet-derived growth factor receptor alpha (Homo sapiens, UniProt P16234); assay: Inhibition of PDGFRalpha (unknown origin) using poly (Glu, Tyr) 4:1 as substrate after 60 mins by ELISA; how it was run: as §4
Platelet-derived growth factor receptor alpha, sequence (P16234 whole entry): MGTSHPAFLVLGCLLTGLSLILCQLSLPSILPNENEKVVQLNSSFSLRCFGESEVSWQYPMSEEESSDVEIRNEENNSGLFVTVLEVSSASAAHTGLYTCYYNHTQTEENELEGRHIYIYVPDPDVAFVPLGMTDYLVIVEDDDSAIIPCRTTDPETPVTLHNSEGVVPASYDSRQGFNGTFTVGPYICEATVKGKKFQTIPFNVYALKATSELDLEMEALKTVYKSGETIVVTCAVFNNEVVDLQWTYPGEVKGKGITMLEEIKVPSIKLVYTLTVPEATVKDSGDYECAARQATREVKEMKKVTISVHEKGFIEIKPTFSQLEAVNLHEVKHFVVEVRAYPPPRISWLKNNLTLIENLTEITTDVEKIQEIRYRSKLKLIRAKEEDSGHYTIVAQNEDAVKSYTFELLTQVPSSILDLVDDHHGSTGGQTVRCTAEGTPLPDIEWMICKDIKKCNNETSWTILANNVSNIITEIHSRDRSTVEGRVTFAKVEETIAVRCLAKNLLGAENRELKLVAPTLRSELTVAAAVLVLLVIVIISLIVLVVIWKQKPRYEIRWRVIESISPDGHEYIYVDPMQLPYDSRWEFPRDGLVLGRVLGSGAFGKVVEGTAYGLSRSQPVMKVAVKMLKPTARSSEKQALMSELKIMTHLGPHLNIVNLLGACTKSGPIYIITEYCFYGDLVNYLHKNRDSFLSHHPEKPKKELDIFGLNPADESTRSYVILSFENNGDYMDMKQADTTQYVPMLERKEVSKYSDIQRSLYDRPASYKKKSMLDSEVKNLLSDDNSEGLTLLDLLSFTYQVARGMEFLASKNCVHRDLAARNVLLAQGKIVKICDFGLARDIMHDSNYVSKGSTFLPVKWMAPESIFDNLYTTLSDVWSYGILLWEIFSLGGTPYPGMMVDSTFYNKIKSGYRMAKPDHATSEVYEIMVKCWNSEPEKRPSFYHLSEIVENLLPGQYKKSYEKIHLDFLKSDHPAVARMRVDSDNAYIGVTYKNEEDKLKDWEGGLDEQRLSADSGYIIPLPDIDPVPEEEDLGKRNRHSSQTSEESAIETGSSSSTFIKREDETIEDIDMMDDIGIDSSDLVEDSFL

SNU-5 = assay: Antiproliferative activity against human SNU5 cells after 72 hrs; conditions: SNU-5, 72 h
[12] = molecular target: Hepatocyte growth factor receptor (Canis lupus familiaris) (UniProt Q75ZY9); assay: Inhibition of c-Met in MDCK cells assessed as HGF-induced cell motility at 0.3 to 3 uM after 1 to 10 hrs by wound-healing assay; assay type: cell-based
How it was run: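 MDCK monolayers in 12-well plates, pre-incubated 30 min serum-free. Scratch wound made with micropipette and washed, then compound added with or without 50 ng/mL recombinant human HGF at 37°C. Phase-contrast images at 0 and 10 h.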

[13] = molecular target: T2, TPR/MET fusion protein (Mus musculus) (UniProt P16056+F6ZDS4); assay: Inhibition of TPR/Met phosphorylation in mouse NIH3T3 cells after 2 hrs by Western blotting analysis; assay type: cell-based; how it was run: as §1
[14] = molecular target: T1, Hepatocyte growth factor receptor; assay: Inhibition of c-Met (unknown origin) using poly (Glu, Tyr) 4:1 as substrate after 60 mins by ELISA
[15] = molecular target: T1, Hepatocyte growth factor receptor; assay: Inhibition of c-Met in gefitinib-resistant human HCC827 cells assessed as inhibition of AKT phosphorylation at 0.5 uM after 2 hrs by Western blotting analysis in presence of gefitinib; assay type: cell-based; how it was run: as §1
MDA-MB-231 = assay: Antiproliferative activity against human MDA-MB-231 cells after 72 hrs; conditions: MDA-MB-231, 72 h
BaF3 = assay: Induction of cell cycle arrest in mouse BAF3 cells expressing TPR/Met fusion protein assessed as accumulation at G1 phase at 1 uM after 24 hrs by propidium iodide staining-based FACS analysis (reference value: 26.6%); assay type: functional
[16] = molecular target: T1, Hepatocyte growth factor receptor; assay: Inhibition of c-Met phosphorylation in human EBC1 cells after 2 hrs by Western blotting analysis; assay type: cell-based
How it was run: (§5)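 Cells grown under regular conditions to exponential phase, exposed to compound at indicated concentrations for 2 h at 37°C, lysed in 1× SDS sample buffer. Lysates resolved on 10% SDS-PAGE and transferred to nitrocellulose for immunoblotting.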

[17] = molecular target: T1, Hepatocyte growth factor receptor; assay: Inhibition of c-Met in gefitinib-resistant human HCC827 cells assessed as inhibition of p44/42 phosphorylation at 0.5 uM after 2 hrs by Western blotting analysis; assay type: cell-based; how it was run: as §1
[18] = molecular target: Epidermal growth factor receptor (Homo sapiens, UniProt P00533); assay: Inhibition of EGFR (unknown origin) using poly (Glu, Tyr) 4:1 as substrate after 60 mins by ELISA; how it was run: as §4
Epidermal growth factor receptor, sequence (P00533 whole entry): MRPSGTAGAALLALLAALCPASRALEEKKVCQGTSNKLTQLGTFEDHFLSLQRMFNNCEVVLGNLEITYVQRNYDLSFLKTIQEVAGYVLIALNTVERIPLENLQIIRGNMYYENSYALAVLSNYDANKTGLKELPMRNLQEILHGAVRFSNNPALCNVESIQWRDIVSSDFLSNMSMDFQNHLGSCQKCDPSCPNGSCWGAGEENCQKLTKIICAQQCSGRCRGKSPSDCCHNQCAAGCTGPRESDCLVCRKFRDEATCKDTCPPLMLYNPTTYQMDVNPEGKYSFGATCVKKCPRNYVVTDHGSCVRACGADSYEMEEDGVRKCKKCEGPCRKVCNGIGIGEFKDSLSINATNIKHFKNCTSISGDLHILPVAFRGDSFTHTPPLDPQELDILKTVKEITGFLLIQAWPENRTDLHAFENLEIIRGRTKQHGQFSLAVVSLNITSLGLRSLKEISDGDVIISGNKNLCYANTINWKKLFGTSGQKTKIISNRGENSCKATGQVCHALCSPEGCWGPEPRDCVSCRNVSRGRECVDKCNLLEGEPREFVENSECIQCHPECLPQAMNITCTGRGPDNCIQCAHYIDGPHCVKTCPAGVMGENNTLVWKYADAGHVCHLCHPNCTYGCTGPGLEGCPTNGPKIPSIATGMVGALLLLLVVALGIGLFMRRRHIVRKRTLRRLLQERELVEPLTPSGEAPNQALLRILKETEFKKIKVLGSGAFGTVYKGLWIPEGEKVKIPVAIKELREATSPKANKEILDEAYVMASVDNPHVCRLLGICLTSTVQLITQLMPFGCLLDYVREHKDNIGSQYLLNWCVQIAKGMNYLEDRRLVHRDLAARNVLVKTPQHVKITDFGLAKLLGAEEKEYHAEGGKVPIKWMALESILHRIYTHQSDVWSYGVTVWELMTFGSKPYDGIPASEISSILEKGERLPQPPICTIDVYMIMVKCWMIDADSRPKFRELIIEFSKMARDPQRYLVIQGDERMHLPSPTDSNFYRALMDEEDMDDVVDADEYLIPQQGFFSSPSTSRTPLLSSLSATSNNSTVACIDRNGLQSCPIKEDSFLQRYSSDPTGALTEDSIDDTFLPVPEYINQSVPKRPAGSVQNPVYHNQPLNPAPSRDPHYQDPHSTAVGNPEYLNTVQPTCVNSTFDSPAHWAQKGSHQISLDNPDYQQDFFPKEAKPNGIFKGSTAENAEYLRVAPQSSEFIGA

[19] = Oral bioavailability in rat at 10 mg/kg; assay type: ADME, organism-based; conditions: in vivo
How it was run: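 Rats given a single iv dose (2 mg/kg) or a single po dose (10 mg/kg).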

[20] = molecular target: T1, Hepatocyte growth factor receptor; assay: Inhibition of c-Met phosphorylation in human SNU5 cells after 2 hrs by Western blotting analysis; assay type: cell-based; conditions: SNU-5; how it was run: as §5
[21] = molecular target: ALK tyrosine kinase receptor (Homo sapiens, UniProt Q9UM73); assay: Inhibition of ALK (unknown origin) using poly (Glu, Tyr) 4:1 as substrate after 60 mins by ELISA; how it was run: as §4
[22] = molecular target: T1, Hepatocyte growth factor receptor; assay: Inhibition of c-Met in gefitinib-resistant human HCC827 cells assessed as inhibition of AKT phosphorylation at 0.5 uM after 2 hrs by Western blotting analysis; assay type: cell-based; how it was run: as §1
NCI-H661 = assay: Antiproliferative activity against human NCI-H661 cells after 72 hrs; conditions: NCI-H661, 72 h
[23] = molecular target: T1, Hepatocyte growth factor receptor; assay: Inhibition of c-Met in human EBC1 cells assessed as inhibition of p44/42 phosphorylation at 0.16 to 20 uM after 2 hrs by Western blotting analysis; assay type: cell-based; how it was run: as §1
[24] = molecular target: Proto-oncogene tyrosine-protein kinase receptor Ret (Homo sapiens, UniProt P07949); assay: Inhibition of RET (unknown origin) using poly (Glu, Tyr) 4:1 as substrate after 60 mins by ELISA; how it was run: as §4
[25] = molecular target: T2, TPR/MET fusion protein (Mus musculus); assay: Inhibition of TPR/Met in mouse BAF3 cells assessed as inhibition of p44/42 phosphorylation at 0.08 to 10 uM after 2 hrs by Western blotting analysis; assay type: cell-based; how it was run: as §1

Structure (SMILES): C[C@@H](Sc1cc(-c2cnn(C3CCNCC3)c2)cnc1N)c1c(Cl)ccc(F)c1Cl
- inhibition [1]: Active
- inhibition [2]: Active
- inhibition [3]: Dose-dependent effect
- half-life [4]: 5.7 h
- inhibition [5]: Active
- IC50 (MKN-45): 0.29 µM
- clearance [6]: 53 mL/min/kg
- IC50 (SK-MEL-28): 9.31 µM
- IC50 [7]: > 1 µM
- inhibition [8]: Active
- IC50 [9]: > 1 µM
- IC50 [10]: > 1 µM
- IC50 [11]: > 1 µM
- IC50 (SNU-5): 0.19 µM
- inhibition [12]: Active
- inhibition [13]: Dose-dependent effect
- IC50 [14]: 0.0077 µM
- inhibition [15]: Active
- IC50 (MDA-MB-231): 12.1 µM
- Activity (BaF3): 69.6%
- inhibition [16]: Dose-dependent effect
- inhibition [17]: inactive
- IC50 [18]: > 1 µM
- bioavailability [19]: 12.8%
- inhibition [20]: Dose-dependent effect
- IC50 [21]: 0.349 µM
- inhibition [22]: inactive
- IC50 (NCI-H661): 16.2 µM
- inhibition [23]: Active
- IC50 [24]: > 1 µM
- inhibition [25]: Active
